Data reported in paper PMC11698471 (Neuropharmacology, 2022).

Experiments:
[1] = Plasma pharmacokinetics in awake macaques; format: in vivo, Macaca Mulatta and Fascicularis; settings: suboptimal L-DOPA + PDE9i 5 mg/kg vs PDE9i vehicle
In short: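 Two awake, chair-trained MPTP-parkinsonian macaques from the behavioural cohort were restrained unsedated. Test compound (s.c., 5 mg/kg, or 0 mg/kg vehicle) was given with each animal's sub-optimal s.c. L-DOPA methyl ester/benserazide dose. Saphenous vascular-port blood was drawn pre-injection and at 60, 120 and 180 min. Each treatment was given twice, and samples were processed in duplicate. Plasma was stored at −80°C for LC/MS.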

[2] = test system: MPTP-treated parkinsonian macaques; assay: L-Dopa responses of the parkinsonian macaques; format: in vivo, Macaca Mulatta and Fascicularis
[3] = test system: MPTP-treated parkinsonian macaques; assay: PDE9i - L-DOPA co-administration trial in MPTP parkinsonian macaques; format: in vivo, Macaca Mulatta and Fascicularis; settings: L-DOPA suboptimal dose s.c. alone, typical average
PDE 5 and 6 = settings: cited from earlier work
PDE 9, 10, and 11 = settings: cited from earlier work
[4] = test system: L-DOPA-induced abnormal involuntary movements; settings: rodents; ref Giorgi et al., 2008; Picconi et al., 2011; cited from earlier work

| plasma levels of L-DOPA with PDE9i addition [1] | LID (dyskinesia score at peak-dose effect of L-dopa) ([2]; monkey 1, scale 0 to 27) | LID (dyskinesia score at peak-dose effect of L-dopa) ([2]; monkey 2, scale 0 to 27) | LID (dyskinesia score at peak-dose effect of L-dopa) ([2]; monkey 3, scale 0 to 27) | LID (dyskinesia score at peak-dose effect of L-dopa) ([2]; monkey 4, scale 0 to 27) | LID (dyskinesia score at peak-dose effect of L-dopa) ([2]; monkey 5, scale 0 to 27) | LID (dyskinesia score at peak-dose effect of L-dopa) ([2]; monkey 6, scale 0 to 27) | Structure (SMILES) | MDS ON (motor disability score at the peak-dose effect of L-dopa) ([2]; monkey 1, scale 0 to 39, MDS OFF 17) | MDS ON (motor disability score at the peak-dose effect of L-dopa) ([2]; monkey 2, scale 0 to 39, MDS OFF 17) | MDS ON (motor disability score at the peak-dose effect of L-dopa) ([2]; monkey 3, scale 0 to 39, MDS OFF 19) | MDS ON (motor disability score at the peak-dose effect of L-dopa) ([2]; monkey 4, scale 0 to 39, MDS OFF 22) | MDS ON (motor disability score at the peak-dose effect of L-dopa) ([2]; monkey 5, scale 0 to 39, MDS OFF 23) | MDS ON (motor disability score at the peak-dose effect of L-dopa) ([2]; monkey 6, scale 0 to 39, MDS OFF 23.5) | response duration ("on" state) [3] | affinity for PDE 5 and 6 (PDE 5 and 6) | affinity for PDE 9, 10, and 11 (PDE 9, 10, and 11) | L-DOPA-induced abnormal involuntary movements [4] |
| --- | --- | --- | --- | --- | --- | --- | --- | --- | --- | --- | --- | --- | --- | --- | --- | --- | --- |
| remained unchanged | 13 | 11.5 | 10 | 9 | 7 | 11 | N[C@@H](Cc1ccc(O)c(O)c1)C(=O)O [L-DOPA] | 1.5 | 1.5 | 3.5 | 4.5 | 8.5 | 3.5 | ~100 min | – | – | – |
| – | – | – | – | – | – | – | CCCOc1ccccc1-c1nc2nn[nH]c2c(=O)[nH]1 [zaprinast] | – | – | – | – | – | – | – | moderate | weak | reduction of L-DOPA-induced abnormal involuntary movements |
